Measurements as given in ChEMBL document CHEMBL1156759, “Identification and optimization of inhibitors of Trypanosomal cysteine proteases: cruzain, rhodesain, and TbCatB” (J Med Chem, 2010).
Calls of active or inactive are those of the source. No cut-off for these calls is given here.

Experiments:
Cruzipain [1] = biological target: T1, Cruzipain (Trypanosoma cruzi, UniProt P25779); assay: Inhibition of Trypanosoma cruzi cruzain after 15 mins
Procedure, shortened: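 Cruzain at 1.5 nM final in 100 mM acetate pH 5.5, 5 mM DTT, 0.01% Triton X-100; compounds as serial 2-fold dilutions pin-transferred in DMSO. 15 min room-temperature preincubation, then Z-FR-AMC 2 μM final. Kinetic fluorescence read at ex 340/em 450 nm. Percent inhibition from the first 60 s signal change versus no-enzyme and uninhibited controls (48 wells each).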

[2] = Inhibition of recombinant Trypanosoma brucei cathepsin B after 5 mins by spectrofluorimetric analysis
Procedure, shortened: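 Recombinant TbCatB at 258 nM in 100 mM sodium acetate pH 5.5, 5 mM DTT, 0.001% Triton X-100, preincubated with compound in DMSO for 5 min at room temperature. Z-Phe-Arg-AMC 10 μM added to start. Rate of fluorescence rise read at ex 355/em 460 nm; DMSO control wells; IC50 from curve fitting.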

[3] = Inhibition of recombinant Trypanosoma brucei rhodesain after 5 mins by spectrofluorimetric analysis
Procedure, shortened: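 Recombinant rhodesain, 4 nM, preincubated 5 min at room temperature with compound (DMSO) in 100 mM sodium acetate pH 5.5, 5 mM DTT, 0.001% Triton X-100. Reaction started with 10 μM Z-Phe-Arg-AMC; rate of AMC fluorescence increase read at ex 355/em 460 nm. IC50 from curve fitting; DMSO-only wells as positive control.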

Cruzipain [4] = biological target: T1, Cruzipain; assay: Inhibition of recombinant Trypanosoma cruzi cruzain after 5 mins by spectrofluorimetric analysis
Procedure, shortened: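 Recombinant cruzain at 4 nM (activated procruzain, anion-exchange purified) in 100 mM sodium acetate pH 5.5, 5 mM DTT, 0.001% Triton X-100. Preincubated 5 min at room temperature with compound in DMSO, then Z-Phe-Arg-AMC 10 μM. Fluorescence rate read at ex 355/em 460 nm; DMSO controls; IC50 by curve fitting.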

J774 = assay: Cytotoxicity against mouse J774 cells at 10 uM; format: cell-based; details: j774, 10 µM
Procedure, shortened: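 Irradiated (1000 rad) J774 macrophages plated overnight and infected 2 h with Y strain T. cruzi trypomastigotes. After parasite removal, cultured in RPMI-1640 with compound (n = 3), medium changed every 48 h, for 27 days. Toxicity to host cells (granulation, detachment, death) scored daily by phase-contrast microscopy at 400×.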

Trypanosoma cruzi [5] = assay: Antitrypanosomal activity against Trypanosoma cruzi Y trypomastigotes infected in mouse J774 cells at 1 uM after 27 days medium replaced every 48 hrs; format: functional, organism-based
Procedure, shortened: (§1)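 Irradiated (1000 rad) J774 macrophages plated overnight, infected 2 h with Y strain trypomastigotes, parasites removed, then cultured in RPMI-1640 with compound (n = 3); untreated infected and 10 μM K777 controls per experiment. Medium replaced every 48 h over 27 days; daily phase-contrast microscopy (400×) for free trypomastigotes and host toxicity; cultures kept 14 further days to confirm cure.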

Trypanosoma cruzi [6] = assay: Antitrypanosomal activity against Trypanosoma cruzi Y trypomastigotes infected in mouse J774 cells at 5 uM after 27 days medium replaced every 48 hrs; format: functional, organism-based; procedure, shortened: as §1
Trypanosoma cruzi [7] = assay: Antitrypanosomal activity against Trypanosoma cruzi Y trypomastigotes infected in mouse J774 cells at 10 uM after 27 days medium replaced every 48 hrs; format: functional, organism-based; procedure, shortened: as §1

T1 sequence (P25779 whole entry): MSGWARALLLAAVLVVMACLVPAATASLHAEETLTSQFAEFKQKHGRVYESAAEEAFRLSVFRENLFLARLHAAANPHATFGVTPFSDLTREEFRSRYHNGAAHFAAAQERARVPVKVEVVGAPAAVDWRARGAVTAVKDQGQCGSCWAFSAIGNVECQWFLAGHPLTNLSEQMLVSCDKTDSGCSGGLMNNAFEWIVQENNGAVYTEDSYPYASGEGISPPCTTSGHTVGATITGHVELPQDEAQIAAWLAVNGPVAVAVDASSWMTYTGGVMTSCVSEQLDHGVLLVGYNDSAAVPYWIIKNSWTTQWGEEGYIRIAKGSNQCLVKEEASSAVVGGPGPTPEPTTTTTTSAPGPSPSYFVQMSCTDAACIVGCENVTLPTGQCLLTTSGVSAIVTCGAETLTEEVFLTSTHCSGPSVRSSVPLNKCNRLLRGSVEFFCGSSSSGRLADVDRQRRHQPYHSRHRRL

SMILES	IC50 (Cruzipain [1]; read-out: IC50) [nM]	IC50 [2] [nM]	IC50 [3] [nM]	IC50 (Cruzipain [4]) [nM]	further results
N#Cc1nc(NCCCCO)nc(Nc2ccccc2)n1	890				
N#Cc1nc(Nc2ccc(Br)cc2)nc(NC2CCCC2)n1	1120	> 10000	100	60	
CCNc1nc(C#N)nc2c1ncn2-c1cccc(Cl)c1	63				
N#Cc1nc(Nc2cc(Cl)cc(Cl)c2)nc(NC2CCCC2)n1	398	> 10000	30	10	Activity (J774): Toxic; Activity (Trypanosoma cruzi [5]): inactive; Activity (Trypanosoma cruzi [6]): inactive
CCOc1nc(C#N)nc(N2CCCCC2)n1		> 1000	300	90	
N#Cc1nc(NCC2CC2)nc(Nc2ccccc2)n1	890				
N#Cc1nc(Nc2cc(F)cc(F)c2)c2ncn(C3CCCC3)c2n1	18				
CCn1cnc2c(Nc3cccc(Cl)c3)nc(C#N)nc21	18	> 100000	10	0.4	Activity (Trypanosoma cruzi [7]): inactive
N#Cc1nc(NCC(F)F)c2ncn(-c3cc(F)cc(F)c3)c2n1	50				
CC(C)CNc1nc(C#N)nc(Nc2ccccc2)n1	890				
N#Cc1nc(NC2CCCC2)c2ncn(-c3cc(F)cc(F)c3)c2n1	316				
CCNc1nc(C#N)nc(Nc2ccccc2)n1	710				
N#Cc1nc(NCCO)nc(Nc2ccccc2)n1	1580				
N#Cc1nc(NCC(F)F)c2ncn(-c3cccc(Cl)c3)c2n1	71				
N#Cc1nc(Nc2cccc(F)c2)nc(NC2CCCC2)n1	79	> 1000	20	10	
N#Cc1nc(Nc2cccc(Cl)c2)c2ncn(C3CCCC3)c2n1	40	> 10000	< 6	0.3	Activity (Trypanosoma cruzi [7]): inactive
N#Cc1nc(Nc2cccc(C(F)(F)F)c2)nc(NC2CCCC2)n1		> 10000	70	40	IC50 (Cruzipain [1]): Not Active; Activity (J774): Toxic; Activity (Trypanosoma cruzi [5]): inactive; Activity (Trypanosoma cruzi [6]): inactive
N#Cc1nc(Nc2ccccc2)nc(NC2CCCCC2)n1	1410				
N#Cc1nc(NCC(F)F)nc(Nc2cc(F)cc(F)c2)n1	25	1000	< 6	1	
CNc1nc(C#N)nc(Nc2ccccc2)n1	1260				
CCCCNc1nc(C#N)nc(Nc2ccccc2)n1	890				
CC(C)Nc1nc(C#N)nc(Nc2ccccc2)n1	890				
N#Cc1nc(Nc2ccccc2)nc(NC2CCCC2)n1	710				
Cc1cccc(Nc2nc(C#N)nc(NC3CCCC3)n2)c1	126	6000	50	30	Activity (J774): Toxic; Activity (Trypanosoma cruzi [5]): inactive; Activity (Trypanosoma cruzi [6]): inactive
N#Cc1nc(Nc2ccc(F)cc2)nc(NC2CCCC2)n1	126	> 1000	40	30	
CCCNc1nc(C#N)nc(Nc2ccccc2)n1	790				
N#Cc1nc(Nc2cccc(-c3ccccc3)c2)nc(NC2CCCC2)n1	2240	> 10000	30	50	Activity (J774): Toxic; Activity (Trypanosoma cruzi [5]): inactive; Activity (Trypanosoma cruzi [6]): inactive
N#Cc1nc(Nc2cccc([N+](=O)[O-])c2)nc(NC2CCCC2)n1	63	> 1000	8	1	
